A selection: hits, their analogues and other compounds. The true share with any hit is near 2.9%.
DENV2 CPE – protects cells from dengue virus 2 cytopathic effect | CPE inhibition, % at 9.99 µM | 350,000 tested, 1.7% active | DENV2-infected cells, cytopathic effect rescue, plate reader; in the data active = CPE inhibition above about 20%, passing the limit was not always enough; inconclusive = no clear call, values can overlap the other calls; tested in BHK-21 cells;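 note: 0% = median of neutral control wells and 100% = median of positive control wells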
PGC1a acetyl inh – PGC1a acetylation modulation, inhibitor mode. 350,000 tested, 0.17% active. U2OS PGC1a acetylation, AlphaScreen anti-acetyl-lysine; with virally co-expressed GCN5 acetyltransferase. inhibition, % at 15.6 µM;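 active = every replicate shows inhibition of at least 40%; inconclusive = mean inhibition at least 40% but some replicate below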;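 note: 0% = neutral control wells and 100% = positive control wells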
SIRT5 block – inhibitors of human sirtuin-5 desuccinylase; Q9NXA8; Purified SirT5, succinyl-peptide AMC, trypsin-coupled fluorescence; inhibition, % at 15 µM; 330,000 tested, 1.1% active; AID 652115; in the data active = inhibition above about 15%; inconclusive = no clear call, values can overlap the other calls
Target sequence (Q9NXA8 whole entry, looked up): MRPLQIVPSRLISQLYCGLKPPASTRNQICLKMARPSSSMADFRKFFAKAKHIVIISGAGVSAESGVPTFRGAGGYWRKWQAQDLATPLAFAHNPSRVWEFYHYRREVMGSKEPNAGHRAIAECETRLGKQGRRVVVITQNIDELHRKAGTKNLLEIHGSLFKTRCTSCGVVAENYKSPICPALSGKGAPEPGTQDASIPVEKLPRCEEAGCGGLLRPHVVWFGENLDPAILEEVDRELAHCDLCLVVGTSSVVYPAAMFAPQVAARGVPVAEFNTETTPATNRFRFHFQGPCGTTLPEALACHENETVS
S100A4 inh HTS – inhibitors of human S100A4 binding to myosin IIA peptide | P26447 | S100A4/TAMRA-MyoIIA peptide fluorescence polarization | inhibition, % at 10.7 µM | 360,000 tested, 0.14% active | AID 652163;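 active = mean inhibition of at least 70% across replicates, with every replicate also reaching that level; inconclusive = mean inhibition reaches 70% but some replicates fall short; inactive = mean inhibition below 70%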
Target sequence (P26447 whole entry, looked up): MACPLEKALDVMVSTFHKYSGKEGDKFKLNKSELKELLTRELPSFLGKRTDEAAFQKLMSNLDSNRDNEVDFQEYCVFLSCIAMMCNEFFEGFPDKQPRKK
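Test system: S100A4 monomer protein. Medium: HEPES buffer with Ca2+, pH 7.2. Reagent: fluorescent myosin IIA peptide, 5 nM. Compound dosing: single-point compound testing. Timing: 5 min between mix addition and reading. Benchmarks: DMSO neutral and TFP positive wells.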
C2C12 statin – protects C2C12 myotubes from simvastatin toxicity; rescue of ATP level, % at 7.49 µM; AID 602340; 330,000 tested, 0.78% active; ATP luminescence, 48 h; scaled: DMSO 0, geranylgeraniol control 100;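 active = mean ATP rescue above about 67%, or every replicate alone reaching that limit, limit read from the data, passing the limit was not always enough; inconclusive = no clear call, values can overlap the other calls; inactive = mean under the limit and some replicate under it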;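 note: myotubes were challenged with 10 µM simvastatin during compound exposure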
An asterisk follows results filed as active; u = inconclusive; x = no result shown.

SMILES | DENV2 CPE | PGC1a acetyl inh | SIRT5 block | S100A4 inh HTS | C2C12 statin
CC(Sc1nncn1C)C(=O)Nc1ccc(Cl)cn1 (centres undefined) | -1 | x | 1 | 7 | x
O=C(NCC(=O)N(c1ccc2c(c1)OCO2)C(C(=O)NC1CCCC1)c1ccncc1)c1ccco1 (centres undefined) | x | 45 | x | x | 66*
COc1ccc(OC)c(NC(=O)CSc2n[nH]c(-c3cccnc3)n2)c1 | 4 | x | 17* | 0 | 45
CO[C@@H]1CN(C)C(=O)c2ccc(NS(=O)(=O)c3ccccc3)cc2OC[C@H](C)N(C)C[C@H]1C | 25* | -8 | -2 | -19 | 3
COc1ccccc1S(=O)(=O)N(C)C[C@@H]1OCc2ccccc2-c2c(n(C)c3ccccc23)C(=O)N([C@H](C)CO)C[C@H]1C | u | 5 | 3 | 2 | 11
CCOC(=O)[C@]12CCCC=C1N(Cc1ccc3c(c1)OCO3)C(=O)[C@H](CC(=O)NCCCCc1ccccc1)C2 | 50* | x | -1 | 3 | x
CCC(C)(NC(=O)CNC(C)=O)C(=O)NC1CCCCC1 (centres undefined) | x | 1 | x | x | 112*
Cc1ccc(-c2ccc(CN3C(C(C)C)C(=O)N(Cc4cn(CCC5OCCO5)nn4)CCS3(=O)=O)cc2)c(C)c1 (centres undefined) | -2 | -3 | 26* | 0 | 21
C[C@@H]1CN([C@@H](C)CO)S(=O)(=O)c2ccc(-c3cncnc3)cc2O[C@@H]1CN(C)Cc1ccncc1 | u | 13 | 0 | 2 | -7
COc1ccc2c3c(n(C)c2c1)[C@H](CO)N(C(=O)c1ccccc1)CC31CCN(C(=O)c2ccccc2)CC1 | -11 | 22 | 3 | 73* | x
CC(=O)c1cccc(NC(=O)Nc2cccnc2)c1 | x | 50* | x | x | 81*
O=C1CN(S(=O)(=O)Cc2ccccc2)C[C@H]2[C@@H](c3ccc(C#Cc4ccccc4)cc3)[C@H](CO)N12 | -3 | -8 | 16* | -6 | x
Cc1cccc(NC(=O)Nc2ccc3c(c2)C(=O)N(C)[C@@H]2CC[C@H](CC(=O)NCc4ccccc4Cl)O[C@H]2CO3)c1 | x | -3 | x | x | 4
Cc1noc(C)c1NC(=O)N(C)C[C@H]1Oc2ccc(NS(=O)(=O)c3c(C)noc3C)cc2CC(=O)N([C@H](C)CO)C[C@@H]1C | -6 | 12 | -4 | 19 | -3
COc1ccc(CN(C)C[C@H]2Oc3ccc(NC(=O)CCCCCC(=O)Nc4ccccc4N)cc3CC(=O)N([C@@H](C)CO)C[C@@H]2C)cc1 | 19 | 5 | 10 | -4 | x
COc1ccc(CN2[C@@H](CO)[C@@H]3c4ccccc4N(C(=O)Nc4ccc(F)cc4)C[C@@H]32)cc1 | 1 | 10 | -2 | -44 | -10
C[C@H]1CN([C@@H](C)CO)S(=O)(=O)c2ccc(C#CC3CC3)cc2O[C@H]1CN(C)C(=O)CN(C)C | -6 | -2 | 4 | 52 | 11
Cc1ncc(CN2CCC(CO)(CCOc3ccccc3)CC2)s1 | -1 | 2 | -3 | -9 | -2
O=C(O)CCSCCC(=O)O | x | -2 | x | 10 | 91*
N#C[C@@H]1[C@H](c2ccc(-c3cncnc3)cc2)[C@@H](CO)N1C(=O)CN1CCOCC1 | 50* | 2 | 1 | -1 | -8
COc1ccccc1-c1ccc2c(c1)O[C@H](CN(C)S(=O)(=O)c1ccc(C)cc1)[C@H](C)CN([C@H](C)CO)S2(=O)=O | 5 | 11 | 4 | 28 | -56
COn1c(-c2ccccc2)nc2c1CCc1c-2no[n+]1[O-] | x | 6 | x | x | 89*
Cc1ccc(-c2ccc3c(c2)O[C@@H](CN(C)Cc2ccccn2)[C@H](C)CN([C@@H](C)CO)S3(=O)=O)cc1 | 10 | 9 | 19* | -7 | -54
Cc1ccc(S(=O)(=O)NCC(c2ccco2)S(=O)(=O)c2ccccc2)cc1 (centres undefined) | -7 | 4 | -2 | -8 | 4
Cc1cc(C)c(OCC(=O)NCC(C)(C)N2CCOCC2)c(C)c1 | u | x | 30* | 34 | -1
SMILES | DENV2 CPE | PGC1a acetyl inh | SIRT5 block | S100A4 inh HTS | C2C12 statin
COCC(=O)N(C)C[C@H]1Oc2cc(C#CC3CCCC3)ccc2S(=O)(=O)N([C@@H](C)CO)C[C@H]1C | x | -6 | x | x | -6
CCC(=O)N1CCC2(CC1)Oc1ccc(Cl)cc1C(=O)C21CC(c2ccc(Cl)cc2)=NO1 (centres undefined) | 90* | x | x | -1 | 0
O=C(Cc1ccccc1)N1C[C@@H]2[C@H](c3ccccc31)[C@@H](CO)N2C(=O)C1CCCCC1 | 24* | -13 | -1 | 9 | 14
CCOC(=O)N1CCN(CCC(=O)Nc2ccc(C)c(Br)c2)CC1 | x | -26 | x | x | -3
C[C@@H]1CN([C@H](C)CO)C(=O)Cc2cc(NC(=O)CCC(F)(F)F)ccc2O[C@H]1CN(C)Cc1ccc2c(c1)OCO2 | 45* | -2 | 4 | 2 | 22
C/C(Cl)=C\Cn1c(O)c(N=NC(N)=S)c2ccccc21 | -2 | -2 | 2 | 0 | x
C[C@H](NC(=O)C[C@@H]1CC[C@H](NC(=O)C2CCOCC2)[C@@H](CO)O1)c1ccccc1 | 1 | 6 | 4 | 111* | 2
O=C(NC(Nc1nc2ccccc2s1)(C(F)(F)F)C(F)(F)F)c1ccccc1 | x | 14 | x | x | 0
CCN1C(=NCCN2CCOCC2)N[C@@H](c2ccccc2)C(C(=O)OC)=C1C | -4 | 4 | x | -1 | -3
O=C(NC1CCCCC1)C(c1ccc2ncccc2c1)N(Cc1ccc(F)cc1)C(=O)c1ccc2c(c1)OCCO2 (centres undefined) | 3 | -9 | -1 | -7 | 2
Cc1cccc(-c2ccc(C3[C@@H]4CN(Cc5cccc(F)c5)C[C@H]3N4)cc2)c1 (some centres undefined) | -15 | -21 | x | x | x
O=C(C1CCCCC1)N1CC(=O)N2[C@@H](CO)[C@@H](c3ccc(C#CCc4ccccc4)cc3)[C@@H]2C1 | 7 | 1 | 0 | -4 | x
CCCC#Cc1ccc([C@@H]2[C@H](CO)N3CCCCN(S(=O)(=O)c4ccccc4C)C[C@@H]23)cc1 | -9 | -13 | x | 0 | x
O=C(Nc1ccc2c(c1)OCO2)c1ccc2nc[nH]c2c1 | x | -12 | x | x | 86*
Cc1noc(C)c1NC(=O)Nc1cccc2c1O[C@H](CN(C)Cc1ccc(C(=O)O)cc1)[C@H](C)CN([C@@H](C)CO)C2=O | 26* | 5 | 0 | -4 | 53
CCOc1ccc(C=NNc2ccc(S(=O)(=O)Nc3ccccc3C(=O)O)cc2[N+](=O)[O-])cc1 | 5 | 0 | 20* | 0 | 4
CCN1C(=O)CS/C1=N\S(=O)(=O)c1ccc(Cl)cc1 | 3 | 11 | -3 | 0 | 4

Screening results as filed in PubChem BioAssay.
